Assay results published in PubChem BioAssay AID651783 (The Scripps Research Institute Molecular Screening Center, 2012).
Hit rate of the full screen: of about 2,400 compounds, about 2,000 (83%) were called active.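 Rule for the calls: active = activation above a cutoff set at the run's mean compound activation plus 3 SD (cut at about 39% in these data); inactive = the rest.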 So high a share suggests a set chosen from earlier hits. These entries were drawn from the full list.

Biological target: Trace amine-associated receptor 1 (Homo sapiens) (UniProt Q96RJ0)
Experiment: human TAAR1 agonists, retest of hits, confirmation, Fluo-8 calcium fluorescence, CHO RD-HGA16 cells (AID 651783);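 note: promiscuous G-alpha-16 overexpression reroutes TAAR1 signalling from cAMP to calcium; peak fluorescence divided by basal pre-compound fluorescence per well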
Conditions: CHO RD-HGA16 TAAR1, Fluo-8 calcium fluorescence; at 3 µM; active compounds read high
Method in brief: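 Control set: low DMSO wells, high PEA EC100 wells; Test system: hTAAR1/Gα16 CHO (RD-HGA16) cell line; Technique: Fluo-8 calcium signal, kinetic fluorescence read; Compound: 3 µM single dose; Evaluation: peak over basal fluorescence ratio as % activation; Replication: each compound tested in triplicate; Schedule: Fluo-8 loading 75 min 37 °C and 30 min RT.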

Trace amine-associated receptor 1 (Homo sapiens), sequence (Q96RJ0 whole entry, looked up): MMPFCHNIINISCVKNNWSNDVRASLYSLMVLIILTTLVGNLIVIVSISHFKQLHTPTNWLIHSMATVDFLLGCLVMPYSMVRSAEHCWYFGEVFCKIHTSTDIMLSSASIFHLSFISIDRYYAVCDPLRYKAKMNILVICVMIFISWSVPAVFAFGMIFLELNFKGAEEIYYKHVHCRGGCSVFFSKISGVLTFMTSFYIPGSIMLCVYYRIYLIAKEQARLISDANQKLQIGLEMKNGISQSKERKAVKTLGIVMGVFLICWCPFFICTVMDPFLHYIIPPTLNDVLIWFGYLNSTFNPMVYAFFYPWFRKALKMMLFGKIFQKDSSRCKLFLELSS

Row | Compound | activation
1 | CC(Cc1ccccc1)NC=O (centres undefined) | 82.1% (active)
2 | COc1ccc(Br)cc1CNCCc1cccc(Cl)c1 | 71% (active)
3 | Cc1cccc(N2C(=O)NC(=O)/C(=C\c3cnn(-c4ccccc4)c3)C2=O)c1 | 46.7% (active)
4 | CCC(=NCCc1ccccc1)c1c(O)n(C2CCCCC2)c(=O)[nH]c1=O | 76.4% (active)
5 | NCC(O)c1ccc(O)cc1 (centres undefined) | 88.3% (active)
6 | c1ccc(CCNC2CCCCCC2)cc1 | 91.8% (active)
7 | CCCCC(=O)N/N=C/c1c(O)n(CC)c(=S)n(CC)c1=O | 106% (active)
8 | Clc1ccc2nc3c(c(-c4ccccc4)c2c1)CNCC3 | 71% (active)
9 | O=C1NC(=O)N(Cc2ccco2)C(=O)/C1=C\c1ccc(-c2ccc(F)cc2)o1 | 52.5% (active)
